According to ChEMBL document CHEMBL4265981, “Design, synthesis, and biological evaluation of novel pan agonists of FFA1, PPARγ and PPARδ” (Eur J Med Chem, 2018):

What was measured:
[1] = target: T1, Peroxisome proliferator-activated receptor gamma (Homo sapiens, UniProt P37231); experiment: Agonist activity at human GAL4 fused PPARgamma-LBD expressed in HEK293 cells after 18 hrs by luciferase reporter gene assay; format: cell-based
T1 sequence (P37231 whole entry): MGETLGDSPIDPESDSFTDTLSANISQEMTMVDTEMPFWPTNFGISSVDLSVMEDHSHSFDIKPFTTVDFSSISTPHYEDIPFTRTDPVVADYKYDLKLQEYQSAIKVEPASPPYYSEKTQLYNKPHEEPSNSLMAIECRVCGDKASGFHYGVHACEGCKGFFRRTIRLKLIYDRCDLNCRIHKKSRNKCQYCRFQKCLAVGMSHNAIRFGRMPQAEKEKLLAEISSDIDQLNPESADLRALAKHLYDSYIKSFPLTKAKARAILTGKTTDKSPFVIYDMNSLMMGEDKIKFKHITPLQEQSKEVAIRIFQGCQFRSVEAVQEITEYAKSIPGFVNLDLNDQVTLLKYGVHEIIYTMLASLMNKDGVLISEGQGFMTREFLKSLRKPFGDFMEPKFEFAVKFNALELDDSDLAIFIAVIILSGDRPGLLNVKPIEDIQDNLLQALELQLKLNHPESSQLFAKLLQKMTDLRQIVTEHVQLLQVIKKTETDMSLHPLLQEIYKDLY
In short: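 HEK293 cells plated 1 day ahead in antibiotic-free DMEM, transiently transfected with pBIND-PPARγ plus pG5Luc reporter (25 ng/well each). After 24 h, compounds added at various concentrations for 18 h. Dual firefly/renilla luciferase read-out, firefly normalized to renilla. % activation scaled between no-compound control and reference agonist; EC50 is the mean of three determinations.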

[2] = target: T2, Free fatty acid receptor 1 (Homo sapiens, UniProt O14842); experiment: Agonist activity at human FFA1 expressed in CHO cells assessed as increase in intracellular Ca2+ flux after 1 hr by Fluo4-AM dye based FLIPR assay; format: functional, cell-based
In short: (§1)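 CHO cells stably expressing human FFA1, seeded 16 h at 37 °C, washed with HBSS, then loaded 1 h at 37 °C with Fluo 4-AM (2.5 μg/mL), 2.5 mmol/L probenecid and 0.1% fatty acid-free BSA. Intracellular Ca2+ flux read by FLIPR after compound addition at various concentrations.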

[3] = target: T3, Peroxisome proliferator-activated receptor alpha (Homo sapiens, UniProt Q07869); experiment: Agonist activity at human GAL4 fused PPARalpha-LBD expressed in human HepG2 cells after 18 hrs by luciferase reporter gene assay; format: cell-based
T3 sequence (Q07869 whole entry): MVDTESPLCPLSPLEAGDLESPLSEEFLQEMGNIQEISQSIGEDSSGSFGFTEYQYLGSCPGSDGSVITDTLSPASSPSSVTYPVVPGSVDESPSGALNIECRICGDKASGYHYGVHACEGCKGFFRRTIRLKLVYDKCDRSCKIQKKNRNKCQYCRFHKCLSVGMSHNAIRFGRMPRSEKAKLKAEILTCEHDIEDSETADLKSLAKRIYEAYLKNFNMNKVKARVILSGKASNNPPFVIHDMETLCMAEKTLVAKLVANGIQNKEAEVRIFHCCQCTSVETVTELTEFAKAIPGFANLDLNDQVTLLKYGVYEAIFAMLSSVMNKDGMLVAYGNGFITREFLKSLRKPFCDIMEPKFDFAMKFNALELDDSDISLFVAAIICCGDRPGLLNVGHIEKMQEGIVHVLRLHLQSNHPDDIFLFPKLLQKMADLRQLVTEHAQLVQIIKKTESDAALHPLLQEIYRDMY
In short: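 HepG2 cells plated 1 day ahead in antibiotic-free MEM, then run by the same GAL4 protocol: pBIND-PPAR construct plus pG5Luc reporter transfection, 18 h compound exposure at various concentrations. Firefly/renilla luciferase ratio scaled between no-compound and reference-agonist controls. EC50 is the mean of three determinations.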

[4] = target: T4, Peroxisome proliferator-activated receptor delta (Homo sapiens, UniProt Q03181); experiment: Agonist activity at human GAL4 fused PPARdelta-LBD expressed in HEK293 cells after 18 hrs by luciferase reporter gene assay; format: cell-based
T4 sequence (Q03181 whole entry): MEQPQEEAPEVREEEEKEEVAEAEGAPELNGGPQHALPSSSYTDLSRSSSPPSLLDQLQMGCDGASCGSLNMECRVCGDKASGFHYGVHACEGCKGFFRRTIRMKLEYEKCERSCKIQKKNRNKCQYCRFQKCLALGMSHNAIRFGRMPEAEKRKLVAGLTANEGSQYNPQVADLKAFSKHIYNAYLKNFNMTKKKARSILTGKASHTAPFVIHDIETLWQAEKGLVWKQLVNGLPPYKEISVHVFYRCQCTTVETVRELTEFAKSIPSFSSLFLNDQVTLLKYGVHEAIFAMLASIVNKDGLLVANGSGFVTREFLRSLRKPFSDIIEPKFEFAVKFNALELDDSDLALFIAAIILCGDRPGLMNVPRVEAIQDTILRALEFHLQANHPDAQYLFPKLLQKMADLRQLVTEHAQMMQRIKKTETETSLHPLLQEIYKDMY

[5] = target: T2, Free fatty acid receptor 1; experiment: Agonist activity at FFA1 (unknown origin); format: functional; in short: as §1
Mus musculus [6] = experiment: Hypoglycemic activity in ob/ob mouse assessed as decrease in blood glucose AUC (0 to 120 mins) at 40 mg/kg, po bid administered via gavage 30 mins prior to glucose load by OGTT relative to control; format: functional; design: scale not given: the % may be the effect or the level left
In short: (§2)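 Male ob/ob mice, six weeks old, acclimatized 1 week. Dosed by gavage twice daily for 5 days with 100 or 40 mg/kg, or with 0.5% methylcellulose vehicle. OGTT on days 0 and 5: overnight fast, dose, then oral glucose 3 g/kg 30 min later. Tail-tip blood glucose by strip at −30, 0, 15, 30, 60 and 120 min. n = 6/group, mean ± SD, Student's t test.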

Mus musculus [7] = experiment: Hypoglycemic activity in ob/ob mouse assessed as decrease in blood glucose AUC (0 to 120 mins) at 40 mg/kg, po bid administered via gavage for 5 days starting at 30 mins prior to glucose load by OGTT relative to control; format: functional; design: scale not given: the % may be the effect or the level left; in short: as §2
Mus musculus [8] = experiment: Hypoglycemic activity in ICR mouse assessed as decrease in blood glucose AUC (0 to 120 mins) at 20 mg/kg, po administered 30 mins prior to glucose load by OGTT relative to control; format: functional; design: scale not given: the % may be the effect or the level left
In short: (§3)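 Male ICR mice (18–22 g), acclimatized 1 week. Single oral dose (10, 30, 100 or 20 mg/kg) in 0.5% carboxymethylcellulose/methylcellulose vehicle, given 30 min before an oral glucose load of 3 g/kg. Blood glucose measured by test strip at −30, 0, 15, 30, 60 and 120 min. AUC0–120 min compared with vehicle.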

Mus musculus [9] = experiment: Hypoglycemic activity in ob/ob mouse assessed as decrease in blood glucose AUC (0 to 120 mins) at 100 mg/kg, po bid administered via gavage 30 mins prior to glucose load by OGTT relative to control; format: functional; design: scale not given: the % may be the effect or the level left; in short: as §2
Mus musculus [10] = experiment: Hypoglycemic activity in ICR mouse assessed as decrease in plasma glucose level administered orally 30 mins prior to glucose load and measured after 120 mins by OGTT; format: functional, organism-based; in short: as §3
Mus musculus [11] = experiment: Hypoglycemic activity in ICR mouse assessed as decrease in blood glucose AUC (0 to 120 mins) at 100 mg/kg, po administered 30 mins prior to glucose load by OGTT relative to control; format: functional; design: scale not given: the % may be the effect or the level left; in short: as §3
Mus musculus [12] = experiment: Hypoglycemic activity in ICR mouse assessed as decrease in blood glucose AUC (0 to 120 mins) at 10 mg/kg, po administered 30 mins prior to glucose load by OGTT relative to control; format: functional; design: scale not given: the % may be the effect or the level left; in short: as §3
Mus musculus [13] = experiment: Hypoglycemic activity in ob/ob mouse assessed as decrease in blood glucose AUC (0 to 120 mins) at 100 mg/kg, po bid administered via gavage for 5 days starting at 30 mins prior to glucose load by OGTT relative to control; format: functional; design: scale not given: the % may be the effect or the level left; in short: as §2
Mus musculus [14] = experiment: Hypoglycemic activity in ICR mouse assessed as decrease in blood glucose AUC (0 to 120 mins) at 30 mg/kg, po administered 30 mins prior to glucose load by OGTT relative to control; format: functional; design: scale not given: the % may be the effect or the level left; in short: as §3

T2 sequence (O14842 whole entry): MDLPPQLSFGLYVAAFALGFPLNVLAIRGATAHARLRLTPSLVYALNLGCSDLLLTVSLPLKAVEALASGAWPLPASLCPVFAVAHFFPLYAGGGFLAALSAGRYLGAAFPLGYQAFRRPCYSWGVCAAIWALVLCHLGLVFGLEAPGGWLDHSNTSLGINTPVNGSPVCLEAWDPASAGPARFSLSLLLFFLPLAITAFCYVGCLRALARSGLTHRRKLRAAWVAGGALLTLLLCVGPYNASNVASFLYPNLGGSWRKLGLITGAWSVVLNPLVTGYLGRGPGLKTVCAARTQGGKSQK

| EC50 [1] [µM] | EC50 [2] [µM] | EC50 [3] [µM] | EC50 [4] [µM] | Structure (SMILES) | further results |
| --- | --- | --- | --- | --- | --- |
| 1.75 | 3.02 | > 10 | 4.84 | CC(C)(C)c1cccc(OCCCOc2ccc3c(c2)OCC3CC(=O)O)c1 (stereo unspecified) |  |
| 2.02 | > 10 | > 10 | 1.93 | Cc1ccccc1OCCCOc1ccc2c(c1)OCC2CC(=O)O (stereo unspecified) |  |
| 1.54 | > 10 | > 10 | 1.73 | Cc1cc(OCCCOc2cccc(Cl)c2)ccc1OCC(=O)O |  |
| 2.67 | > 10 | > 10 | 2.09 | O=C(O)CC1COc2cc(OCCCOc3ccccc3F)ccc21 (stereo unspecified) |  |
| 1.43 | 2.38 | > 10 | 1.75 | O=C(O)C[C@@H]1COc2cc(OCCCOc3cccc(Cl)c3)ccc21 | Activity (Mus musculus [9]): 7.6%; Activity (Mus musculus [10]): Dose-dependent effect; Activity (Mus musculus [11]): 18.6%; Activity (Mus musculus [12]): 1.1%; Activity (Mus musculus [13]): 17.3%; Activity (Mus musculus [14]): 8.1% |
| 3.17 | 8.45 | > 10 | 3.35 | O=C(O)COc1ccc(OCCCOc2cccc(Cl)c2)cc1F |  |
| 7.75 | > 10 | > 10 | 7.93 | O=C(O)CC1COc2cc(OCCOc3ccccc3)ccc21 (stereo unspecified) |  |
| 1.75 | 3.59 | > 10 | 2.42 | Cc1cccc(OCCCOc2ccc3c(c2)OCC3CC(=O)O)c1 (stereo unspecified) |  |
| 1.85 | 2.76 | > 10 | 5.49 | O=C(O)CC1COc2cc(OCCCOc3cccc(-c4ccccc4)c3)ccc21 (stereo unspecified) |  |
| 2.97 | 4.26 | 7.31 | 1.98 | O=C(O)CC1COc2cc(OCCCOc3ccc(-c4ccccc4)cc3)ccc21 (stereo unspecified) |  |
| > 10 | > 10 | > 10 | 0.17 | O=C(O)C[C@@H]1CCc2cc(OCCCOc3ccccc3)ccc21 |  |

Further lines, the compound ahead of its results:

| Structure (SMILES) | EC50 [1] [µM] | EC50 [2] [µM] | EC50 [3] [µM] | EC50 [4] [µM] | further results |
| --- | --- | --- | --- | --- | --- |
| O=C(O)CC1COc2cc(OCCCOc3cccc(Cl)c3)ccc21 (stereo unspecified) | 1.69 | 3.07 | > 10 | 2.16 |  |
| Cc1ccc(OCCCOc2ccc3c(c2)OCC3CC(=O)O)cc1 (stereo unspecified) | 1.81 | 7.62 | > 10 | 1.95 |  |
| CC#C[C@@H](CC(=O)O)c1ccc(OCCCOc2cccc(Cl)c2)cc1 |  |  |  |  | EC50 [5]: 0.01 µM |
| O=C(O)CC1COc2cc(OCCCOc3cccc(Br)c3)ccc21 (stereo unspecified) | 1.67 | 3.45 | > 10 | 2.37 |  |
| Cc1cc(OCCCS(C)(=O)=O)cc(C)c1-c1cccc(COc2ccc3c(c2)OC[C@H]3CC(=O)O)c1 |  |  |  |  | Activity (Mus musculus [6]): 13.1%; Activity (Mus musculus [7]): 20.2%; Activity (Mus musculus [8]): -26.9% |
| O=C(O)CS(=O)(=O)c1ccc(OCCCOc2cccc(Cl)c2)cc1 | > 10 | > 10 | > 10 | > 10 |  |
| [2H]C([2H])(Cc1ccc(OCCCOc2cccc(Cl)c2)cc1)C(=O)O | 1.92 | 3.28 | > 10 | 4.56 |  |
| CC(C)(C)c1cccc(OCCOc2ccc3c(c2)OCC3CC(=O)O)c1 (stereo unspecified) | 2.03 | 3.85 | > 10 | 9.57 |  |
| Cc1cc(OCCCOc2ccc(-c3ccccc3)cc2)ccc1OCC(=O)O | 4.56 | > 10 | 5.26 | 1.52 |  |
| O=C(O)CC1COc2cc(OCCCOc3ccccc3)ccc21 (stereo unspecified) | 5.26 | > 10 | > 10 | 3.26 |  |
